A selection: hits, their analogues and other compounds. The true share with any hit is near 4.1%.
MPTP block: blocks calcium-induced mitochondrial swelling. isolated mouse mitochondria, Ca2+ swelling absorbance, 30 min. inhibition, % at 10 µM. hit rate 1.4% among 360,000. AID 602449;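 active = inhibition of 50% or more, scaled per plate between neutral and stimulator controls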;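 also: 0% = DMSO wells given calcium and 100% = 1 mM EGTA wells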
MC4R ag barr: human MC4R agonism via beta-arrestin; P32245; U2OS MC4R beta-arrestin complementation, luminescence; percent of melanotan II response, DMSO zero; activation, % at 8.9 µM; hit rate 0.98% among 360,000; AID 540308;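 active = activation above a per-plate cutoff, the mean activation of sample wells on that plate plus 3 SD, cut at about 8% in these data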
Target sequence (P32245 whole entry, looked up): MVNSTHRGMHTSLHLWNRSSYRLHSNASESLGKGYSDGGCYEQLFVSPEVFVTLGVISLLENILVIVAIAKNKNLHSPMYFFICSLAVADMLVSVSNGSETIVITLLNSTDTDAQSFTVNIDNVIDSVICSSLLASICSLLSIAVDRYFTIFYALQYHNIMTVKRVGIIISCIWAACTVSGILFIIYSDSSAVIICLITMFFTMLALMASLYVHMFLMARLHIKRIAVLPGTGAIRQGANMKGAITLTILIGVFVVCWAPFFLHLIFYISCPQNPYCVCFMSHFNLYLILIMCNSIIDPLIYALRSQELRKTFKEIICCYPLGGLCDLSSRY
ATG4B inhibitor: ATG4B (human) cysteine protease inhibition; Q9Y4P1; ATG4B cleavage of LC3-PLA2, NBD-HPC fluorescence, 1 h; inhibition, % at 8.33 µM; hit rate 0.51% among 340,000; AID 504462; in the data active = inhibition above about 40%
Target sequence (Q9Y4P1 whole entry, looked up): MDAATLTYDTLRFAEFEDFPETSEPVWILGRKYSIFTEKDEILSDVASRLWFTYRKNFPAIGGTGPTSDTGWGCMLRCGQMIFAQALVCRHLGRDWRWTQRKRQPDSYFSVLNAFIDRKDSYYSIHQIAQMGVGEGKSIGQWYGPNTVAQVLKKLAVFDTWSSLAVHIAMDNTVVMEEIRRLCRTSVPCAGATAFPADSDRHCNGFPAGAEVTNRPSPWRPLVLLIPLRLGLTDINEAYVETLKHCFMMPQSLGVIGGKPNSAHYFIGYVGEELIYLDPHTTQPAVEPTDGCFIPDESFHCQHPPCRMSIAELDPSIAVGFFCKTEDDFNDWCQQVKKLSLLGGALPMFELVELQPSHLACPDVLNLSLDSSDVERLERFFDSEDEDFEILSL
SMARCA2 activ: activators of SMARCA2 function | MG213 cells, MMTV-luciferase reporter, dexamethasone, overnight | activation, % at 9.1 µM | hit rate 1% among 370,000 | AID 652017; in the data active = activation above about 7.8%;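 also: 0% = vehicle wells and 100% = reference activator wells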
MC4R antag cAMP: blocks human MC4R cAMP signaling; inhibition, % at 6.5 µM; MC4R-expressing cells, MTII-stimulated cAMP, LANCE TR-FRET; hit rate 0.48% among 360,000; P32245;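 active = inhibition above its plate's cutoff, the mean of tested wells on that plate plus 3 SD, cut at about 29% in these data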;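 also: 0% = Melanotan II alone and 100% = Melanotan II plus saturating MCL0020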
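Material: human MC4R-expressing U2OS cells. Probe or stimulus: Melanotan II challenge. Dosing: 6.5 µM single dose. Times: 30-min compound, 1-h challenge, 1-h detection, room temperature. Technique: TR-FRET with Eu-cAMP and labeled anti-cAMP, 671 nm. Replication: singlicate.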
SMARCA2 conf: confirmation of SMARCA2 (BRM) function activators; shares compounds with SMARCA2 activ; MG213 cells, MMTV-luciferase with dexamethasone, luminescence, overnight; MG213 cells expressing E1A, Rb sequestered; DMSO wells 0%, reference activator 100%; activation, % at 9.1 µM; hit rate 30% among 3,500; AID 652260;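 active = activation above its plate's cutoff, the mean activation of tested wells plus 3 SD, cut at about 7.9% in these data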
VP16 Luc act: counter-screen for SMARCA2 activators: GAL4-VP16 luciferase reporter activation. shares compounds with SMARCA2 activ. HEK293 GAL4-VP16 pG5luc reporter, luciferase luminescence; scaled: DMSO wells 0%, SAHA wells 100%. activation, % at 9.1 µM. hit rate 41% among 3,500;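 active = activation above the solvent-only control well mean plus 3 SD, averaged across control plates, cut at about 5.2% in these data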
* marks the source's active call; other numbers are inactive results; · = no result shown.

SMILES | MPTP block | MC4R ag barr | ATG4B inhibitor | SMARCA2 activ | MC4R antag cAMP | SMARCA2 conf | VP16 Luc act
Nn1c(SCC(=O)Nc2cccc3ccccc23)nnc1-c1n[nH]c2c1CCC2 | · | · | · | -1.3 | · | · | ·
COc1ccc(CNC(=O)CN=C2NC(=O)C(c3ccccc3)(c3ccccc3)N2)cc1 | 16.3 | -3.5 | -5.2 | 11.5* | 1.0 | -0.1 | 0.1
CC(=O)N1c2ccccc2N=C(c2ccc3c(c2)OCO3)C1C(=O)NCc1ccccc1 (stereo unspecified) | -0.2 | · | · | 10.8* | · | 6.5 | 0.6
CCOC(=O)c1sc(NC(=O)c2cccnc2)c(C#N)c1C | 0.6 | 2.0 | -2.0 | -0.9 | 2.4 | · | ·
COc1ccc(C2CC(=O)N(C)c3ccccc3S2)cc1OC (stereo unspecified) | 1.0 | -0.3 | 2.3 | 10.3* | 14.7 | 11.9* | 9.6*
COc1ccc(N(CCCN2C(=O)c3cccc4cccc(c34)C2=O)C(=O)c2ccncc2)cc1 | 0.1 | 7.5 | -8.5 | 8.0* | -25.3 | 2.5 | 2.6
CCOc1cc(C(N)=O)cc(OCC)c1OCC | 5.2 | -1.3 | -13.0 | -0.7 | 9.6 | · | ·
COc1cccc(C(=O)Nc2ccc(NC(=O)C(C)C)nc2)c1 | -6.0 | -0.2 | -11.5 | 8.5* | 7.8 | 1.6 | 2.9
CCC(C)(C)C1CCC(=NNC(=S)Nc2ccccc2)CC1 (stereo unspecified) | -0.3 | -2.2 | 0.5 | 8.9* | 4.7 | -0.2 | 1.5
Cc1cccc(NC(=O)/C(C#N)=C/c2ccccc2O)n1 | 0.3 | -0.8 | 6.7 | 11.9* | 16.0 | 5.3 | 6.7*
CN(c1ccccc1)c1ccc(/C=C/[N+](=O)[O-])cc1 | -0.6 | -4.3 | 4.9 | 3.2 | 10.1 | · | ·
CC(C)Cn1c(/C=C/c2ccccc2)nc2ccccc21 | 2.0 | -1.0 | 31.8 | 2.9 | 4.5 | · | ·
COc1ccccc1C1=NOC(CN2C(=O)c3ccccc3S2(=O)=O)C1 (stereo unspecified) | 1.5 | -1.4 | -6.2 | 15.4* | -4.0 | 7.0 | 9.1*
CCCc1nc2c(C)cc(Br)cn2c1Cc1ccccc1OC | · | · | · | -2.1 | · | · | ·
CN(C)C(=S)NC(=S)Nc1ccc2ccccc2c1 | 4.6 | -3.0 | -3.4 | 17.1* | -2.2 | -10.8 | 34.5*
O=C(NC1CC1)C1CCN(c2ncccn2)CC1 | -2.7 | 0.0 | -0.6 | 9.2* | 10.3 | -1.3 | 0.2
CC1(C(=O)Nc2nc3ccccc3s2)CC1(Br)Br (stereo unspecified) | -0.5 | -0.8 | 2.3 | 9.0* | -12.2 | 6.4 | 5.2*
O=C1CCCCC1Sc1nnc(Nc2ccccc2)s1 (stereo unspecified) | 1.8 | -0.8 | -3.8 | 8.8* | 4.0 | 1.1 | 7.7*
COC(=O)C1CN(CCO)CCS(=O)(=O)N1Cc1cccc(Cl)c1 (stereo unspecified) | · | · | · | 3.2 | · | · | ·
COc1ccc(-c2cc(NC=O)c3ncc(-c4cccc(OC)c4)n3c2)cc1 | 0.6 | 3.2 | · | 5.6 | -5.8 | · | ·
CCC(=O)Nc1cccc(NC(=O)c2cc3ccccc3o2)c1 | -5.1 | -1.6 | -11.3 | 8.9* | -3.0 | 2.6 | 9.8*
O=C(COC(=O)COc1cccc(F)c1)NCCC1=CCCCC1 | -1.2 | -3.9 | -5.6 | -0.3 | -0.6 | · | ·
COc1ccc(CC(NC(C)=O)C(=O)NC2CCN(c3nc(C)cc(C)c3C#N)CC2)cc1OC (stereo unspecified) | -0.8 | -3.5 | -2.6 | 15.1* | 2.7 | 2.7 | -0.3
Cc1cc(C)c2[nH]c(=O)c(CN(Cc3cccnc3)C(=S)NCCCN(C)C)cc2c1 | 0.2 | -0.5 | -2.0 | 10.9* | -3.0 | -4.1 | 1.8
CCCc1cc(=O)oc2c(CN(CC)CC)c(O)c(Cl)cc12 | -0.8 | 0.9 | 5.5 | 9.4* | 15.7 | -3.0 | 0.7
SMILES | MPTP block | MC4R ag barr | ATG4B inhibitor | SMARCA2 activ | MC4R antag cAMP | SMARCA2 conf | VP16 Luc act
CC(=O)NC(CC(=O)NC1CCCc2ccccc21)c1ccccc1 (stereo unspecified) | 0.3 | 0.8 | -2.8 | 8.0* | -4.2 | -1.5 | -0.8
O=C(NCCCc1ccccc1)OC1CC2CC1[C@H]1CCCCN1C2 (stereo partly specified) | · | · | · | -1.3 | · | · | ·
CCN(CC)c1ccc2cc(C(=O)c3cccs3)c(=O)oc2c1 | -1.9 | · | · | 8.3* | · | 9.5* | 1.3
O=C(OCCN1CCN(C2CN(Cc3cn(Cc4ccccc4F)nn3)S(=O)(=O)C2)CC1)c1cc2ccccc2o1 (stereo unspecified) | · | · | · | 5.3 | · | · | ·
O=C(Nc1ccccc1Cl)Nc1ccccc1Cl | 1.6 | 2.4 | -2.6 | -2.8 | -0.3 | · | ·
Cc1nn(CC(=O)NCCCN2CCN(Cc3ccccc3)CC2)c(=O)c2cc(-c3ccccc3)nn12 | 12.1 | -1.4 | -8.2 | 8.5* | 3.1 | -0.6 | 1.6
COC(=O)[C@]12CCCCC=C1N(Cc1ccc(OC)cc1)C(=O)[C@@H]2CC(=O)N1CCCC1 | · | · | · | -3.6 | · | · | ·
COc1ccc(S[C@]2(C(=O)N3CCOCC3)CC(=O)N(c3ccc(Cl)cc3)[C@@H]2c2ccc(OC)cc2)cc1 | · | · | · | -2.2 | · | · | ·
CCN(CC)C(=O)Oc1ccc2c(=O)c(-c3ccccc3)coc2c1 | -0.6 | 0.0 | -1.0 | 12.7* | 3.9 | 7.8 | 11.4*
Cc1ccc2nc(N3C(=O)CNC3=S)sc2c1 | 1.6 | -3.0 | 3.3 | 14.9* | 1.4 | -3.7 | 15.8*
O=[N+]([O-])c1cc(O)c2ncccc2c1 | · | · | 0.1 | 21.3* | · | 1.2 | 1.7
O=C(NCCN1CCC(n2c(=O)[nH]c3cc(Cl)ccc32)CC1)c1ccc(F)cc1 | · | · | · | 1.3 | · | · | ·
O=C(CCSc1ccc(Cl)cc1)N1CCN(c2ncccn2)CC1 | -3.1 | 0.6 | 7.0 | 9.3* | 9.2 | 4.1 | 4.9
Cc1ccccc1C(=O)N[C@@H](CC(C)C)C(=O)N1CCC[C@H]1C(=O)NCc1ccccc1 | · | · | · | -1.8 | · | · | ·
COC(=O)C1CCC(CNC(=O)C(Cc2ccc3c(c2)OCO3)NC(C)=O)CC1 (stereo unspecified) | · | · | · | -3.8 | · | · | ·
O=S1(=O)c2c(cccc2N2CC[C@H](O)C2)O[C@H]2CCN1C2 | · | · | · | 0.3 | · | · | ·
CNc1ccc(/C=C(\C#N)c2ccccn2)cc1[N+](=O)[O-] | 0.3 | -1.9 | -1.8 | 13.3* | -5.8 | 13.2* | 8.0*
CN1CCN(Cc2nc3ccccc3c(=O)n2Cc2nc(-c3cccc([N+](=O)[O-])c3)cs2)CC1 | 0.0 | 0.8 | 7.8 | 0.6 | 14.7 | · | ·
O=C(OC12CCCN(C1)/C(=C/c1cccc(Cl)c1)C2)c1ccno1 (stereo unspecified) | · | · | · | -1.3 | · | · | ·
COc1ccc2[nH]c3c(NCc4ccco4)ncnc3c2c1 | · | · | 3.9 | · | · | · | ·
COC(=O)c1ccc(-c2ccc(/C=N/N3C(=O)C4C5C=CC(C6CC56)C4C3=O)o2)cc1 (stereo unspecified) | -2.1 | 0.1 | -7.9 | 9.0* | 2.2 | 1.4 | 5.9*
CCCCn1c(CN(Cc2ccccc2)Cc2ccccc2)nc2c1c(=O)n(C)c(=O)n2C | -0.8 | -1.0 | -1.1 | 9.8* | 18.5 | -0.1 | -0.1
CC(C)n1nnnc1C1(C)CSCC(=O)N1Cc1cccc(F)c1 (stereo unspecified) | · | · | · | -1.5 | · | · | ·
Cc1ccccc1CS(=O)(=O)Cc1ccc(C(=O)Nc2cccc(Cl)c2F)o1 | · | · | · | -0.7 | · | · | ·
CCOc1ccc(N=C(/C(C(=O)C(=O)N2CCOCC2)=C(\O)c2ccccc2)c2ccccc2)cc1 | -0.8 | 2.4 | -3.5 | 9.2* | 6.5 | 7.2 | 6.1*

From PubChem
